Measured values from the M2OR odorant receptor database.

How the values were obtained:
Conditions in all cases: stereoisomer not certain
OR2B11 (Homo sapiens) = biological target: T1, OR2B11 (Homo sapiens) (UniProt Q5JQS5)
T1 sequence (whole entry): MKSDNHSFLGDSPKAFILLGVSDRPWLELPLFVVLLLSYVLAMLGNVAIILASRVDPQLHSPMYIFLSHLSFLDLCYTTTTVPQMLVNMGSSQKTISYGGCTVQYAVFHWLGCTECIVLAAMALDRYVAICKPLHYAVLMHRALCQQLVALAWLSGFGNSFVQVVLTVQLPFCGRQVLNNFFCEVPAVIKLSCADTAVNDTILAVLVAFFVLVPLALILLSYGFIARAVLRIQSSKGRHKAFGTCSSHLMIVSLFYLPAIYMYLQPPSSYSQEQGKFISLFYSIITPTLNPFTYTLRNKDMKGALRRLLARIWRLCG
In short: (§1)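 Each entry records the cell line, G-protein, co-transfected protein and tags used. Methods varied with the source, often transient luciferase assays in mammalian cell lines. A receptor–molecule pair is called responsive (active) if the original authors judged its signal statistically different from baseline and non-responsive (inactive) otherwise.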

OR2B3 (Homo sapiens) = biological target: T2, OR2B3 (Homo sapiens) (UniProt O76000)
T2 sequence (whole entry): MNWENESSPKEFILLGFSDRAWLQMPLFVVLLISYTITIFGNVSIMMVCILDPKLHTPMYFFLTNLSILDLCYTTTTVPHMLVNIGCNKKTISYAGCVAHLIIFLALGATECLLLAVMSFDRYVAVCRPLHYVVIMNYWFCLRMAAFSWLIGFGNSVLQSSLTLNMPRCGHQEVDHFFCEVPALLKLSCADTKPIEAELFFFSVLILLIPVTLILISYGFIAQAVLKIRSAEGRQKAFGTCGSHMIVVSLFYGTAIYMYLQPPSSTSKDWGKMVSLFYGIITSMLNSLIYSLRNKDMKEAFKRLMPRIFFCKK
In short: as §1

OR2BB [1] = test system: OR2BB
In short: as §1
Target sequence in this assay (as listed by the source): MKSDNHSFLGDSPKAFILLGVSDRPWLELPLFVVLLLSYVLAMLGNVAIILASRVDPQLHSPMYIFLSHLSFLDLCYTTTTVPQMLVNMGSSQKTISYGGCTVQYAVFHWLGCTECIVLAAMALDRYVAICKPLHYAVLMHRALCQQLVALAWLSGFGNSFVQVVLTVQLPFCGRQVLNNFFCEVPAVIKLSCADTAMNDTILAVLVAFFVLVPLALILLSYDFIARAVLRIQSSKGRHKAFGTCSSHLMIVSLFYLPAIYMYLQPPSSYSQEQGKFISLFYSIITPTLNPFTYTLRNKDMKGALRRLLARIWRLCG

OR2BB [2] = test system: OR2BB; remark: listed apart in the source
In short: as §1
Target sequence in this assay (as listed by the source): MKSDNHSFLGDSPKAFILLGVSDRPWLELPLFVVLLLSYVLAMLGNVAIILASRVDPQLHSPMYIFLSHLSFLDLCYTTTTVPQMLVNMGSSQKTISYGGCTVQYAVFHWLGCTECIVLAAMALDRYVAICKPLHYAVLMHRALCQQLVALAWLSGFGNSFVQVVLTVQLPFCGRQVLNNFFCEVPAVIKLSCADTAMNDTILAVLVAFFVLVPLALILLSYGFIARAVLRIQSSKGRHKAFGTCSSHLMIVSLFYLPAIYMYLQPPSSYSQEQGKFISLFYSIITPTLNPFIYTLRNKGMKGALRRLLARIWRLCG

OR2BB [3] = test system: OR2BB; remark: listed apart in the source
In short: as §1
Target sequence in this assay (as listed by the source): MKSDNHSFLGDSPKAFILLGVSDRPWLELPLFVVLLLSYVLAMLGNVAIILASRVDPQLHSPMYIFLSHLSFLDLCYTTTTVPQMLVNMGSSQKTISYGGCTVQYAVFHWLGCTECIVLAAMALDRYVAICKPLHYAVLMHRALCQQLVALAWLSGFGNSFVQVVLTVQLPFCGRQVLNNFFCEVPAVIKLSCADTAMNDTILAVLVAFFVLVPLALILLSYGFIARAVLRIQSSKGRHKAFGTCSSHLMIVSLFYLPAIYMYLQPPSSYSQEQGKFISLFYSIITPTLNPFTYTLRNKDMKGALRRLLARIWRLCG

OR2BB [4] = test system: OR2BB; remark: listed apart in the source
In short: as §1
Target sequence in this assay (as listed by the source): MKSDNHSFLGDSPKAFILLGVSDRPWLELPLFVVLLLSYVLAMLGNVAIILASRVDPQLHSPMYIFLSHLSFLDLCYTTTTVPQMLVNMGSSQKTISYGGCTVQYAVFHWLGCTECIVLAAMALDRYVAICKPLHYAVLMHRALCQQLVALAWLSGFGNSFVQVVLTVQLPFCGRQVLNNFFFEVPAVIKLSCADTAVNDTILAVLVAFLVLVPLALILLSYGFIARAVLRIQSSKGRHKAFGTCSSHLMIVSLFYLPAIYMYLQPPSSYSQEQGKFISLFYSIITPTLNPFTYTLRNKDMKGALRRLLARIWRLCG

OR2BB [5] = test system: OR2BB; remark: listed apart in the source
In short: as §1
Target sequence in this assay (as listed by the source): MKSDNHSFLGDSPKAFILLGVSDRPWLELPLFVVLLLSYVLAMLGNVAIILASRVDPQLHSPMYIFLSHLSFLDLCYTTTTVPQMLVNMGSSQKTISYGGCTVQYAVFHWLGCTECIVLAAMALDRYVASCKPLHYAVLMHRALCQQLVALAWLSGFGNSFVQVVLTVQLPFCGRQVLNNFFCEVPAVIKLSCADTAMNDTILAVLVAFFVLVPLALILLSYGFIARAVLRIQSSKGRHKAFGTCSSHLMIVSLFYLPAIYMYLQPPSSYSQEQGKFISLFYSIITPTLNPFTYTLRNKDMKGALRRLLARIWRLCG

OR2C1 [6] = test system: OR2C1
In short: as §1
Target sequence in this assay (as listed by the source): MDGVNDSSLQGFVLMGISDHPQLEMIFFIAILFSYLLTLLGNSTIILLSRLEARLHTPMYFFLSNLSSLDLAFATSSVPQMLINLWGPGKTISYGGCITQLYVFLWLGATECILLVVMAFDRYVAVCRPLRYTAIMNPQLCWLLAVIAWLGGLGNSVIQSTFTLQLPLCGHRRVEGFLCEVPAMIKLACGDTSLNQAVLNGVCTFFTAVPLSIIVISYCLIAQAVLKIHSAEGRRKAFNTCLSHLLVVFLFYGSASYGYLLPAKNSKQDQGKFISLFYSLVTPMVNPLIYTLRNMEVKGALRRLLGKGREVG

OR2C1 [7] = test system: OR2C1; remark: listed apart in the source
In short: as §1
Target sequence in this assay (as listed by the source): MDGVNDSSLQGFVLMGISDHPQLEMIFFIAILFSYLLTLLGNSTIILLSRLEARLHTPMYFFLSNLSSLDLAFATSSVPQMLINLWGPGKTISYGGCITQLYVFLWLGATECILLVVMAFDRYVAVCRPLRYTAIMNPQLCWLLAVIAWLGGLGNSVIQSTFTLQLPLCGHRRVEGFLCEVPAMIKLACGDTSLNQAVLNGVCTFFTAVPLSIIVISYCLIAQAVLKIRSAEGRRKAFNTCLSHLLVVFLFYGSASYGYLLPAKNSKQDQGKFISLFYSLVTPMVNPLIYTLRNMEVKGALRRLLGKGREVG

OR2C1 [8] = test system: OR2C1; remark: listed apart in the source
In short: as §1
Target sequence in this assay (as listed by the source): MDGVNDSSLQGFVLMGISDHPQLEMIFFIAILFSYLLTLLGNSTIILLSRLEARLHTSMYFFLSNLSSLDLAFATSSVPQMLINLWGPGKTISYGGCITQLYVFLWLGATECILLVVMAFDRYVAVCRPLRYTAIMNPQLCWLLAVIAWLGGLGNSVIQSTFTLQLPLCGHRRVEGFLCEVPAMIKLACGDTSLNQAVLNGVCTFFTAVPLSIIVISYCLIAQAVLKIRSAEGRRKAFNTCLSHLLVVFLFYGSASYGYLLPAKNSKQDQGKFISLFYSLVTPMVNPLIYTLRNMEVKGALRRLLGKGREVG

OR2C1 [9] = test system: OR2C1; remark: listed apart in the source
In short: as §1
Target sequence in this assay (as listed by the source): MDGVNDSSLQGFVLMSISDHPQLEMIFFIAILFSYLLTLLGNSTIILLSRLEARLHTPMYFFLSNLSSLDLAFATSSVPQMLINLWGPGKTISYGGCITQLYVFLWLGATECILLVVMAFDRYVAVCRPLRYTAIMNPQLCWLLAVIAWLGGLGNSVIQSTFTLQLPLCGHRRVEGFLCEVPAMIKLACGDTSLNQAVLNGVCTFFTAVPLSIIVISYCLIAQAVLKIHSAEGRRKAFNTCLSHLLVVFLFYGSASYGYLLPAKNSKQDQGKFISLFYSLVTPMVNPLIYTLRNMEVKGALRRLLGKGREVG

OR2C1 [10] = test system: OR2C1; remark: listed apart in the source
In short: as §1
Target sequence in this assay (as listed by the source): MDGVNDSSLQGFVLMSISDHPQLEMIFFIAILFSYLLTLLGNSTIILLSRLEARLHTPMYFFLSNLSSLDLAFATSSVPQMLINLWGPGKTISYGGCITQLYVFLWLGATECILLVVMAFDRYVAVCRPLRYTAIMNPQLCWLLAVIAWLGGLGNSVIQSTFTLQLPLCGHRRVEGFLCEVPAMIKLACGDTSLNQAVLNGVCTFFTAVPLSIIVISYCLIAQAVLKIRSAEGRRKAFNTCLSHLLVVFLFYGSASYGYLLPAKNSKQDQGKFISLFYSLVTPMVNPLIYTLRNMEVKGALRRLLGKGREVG

OR2C1 [11] = test system: OR2C1; remark: listed apart in the source
In short: as §1
Target sequence in this assay (as listed by the source): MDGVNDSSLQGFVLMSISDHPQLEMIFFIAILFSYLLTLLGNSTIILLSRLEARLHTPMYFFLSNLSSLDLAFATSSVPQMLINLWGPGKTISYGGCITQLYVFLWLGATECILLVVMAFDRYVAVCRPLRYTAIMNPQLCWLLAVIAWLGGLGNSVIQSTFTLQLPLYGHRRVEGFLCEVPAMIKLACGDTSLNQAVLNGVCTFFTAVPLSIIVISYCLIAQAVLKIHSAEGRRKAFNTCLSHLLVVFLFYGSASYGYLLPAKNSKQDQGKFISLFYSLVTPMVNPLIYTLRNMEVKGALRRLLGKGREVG

OR2B2 (Homo sapiens) = OR2B2 (Homo sapiens) (UniProt Q9GZK3)
Sequence of OR2B2 (Homo sapiens) (Q9GZK3 whole entry): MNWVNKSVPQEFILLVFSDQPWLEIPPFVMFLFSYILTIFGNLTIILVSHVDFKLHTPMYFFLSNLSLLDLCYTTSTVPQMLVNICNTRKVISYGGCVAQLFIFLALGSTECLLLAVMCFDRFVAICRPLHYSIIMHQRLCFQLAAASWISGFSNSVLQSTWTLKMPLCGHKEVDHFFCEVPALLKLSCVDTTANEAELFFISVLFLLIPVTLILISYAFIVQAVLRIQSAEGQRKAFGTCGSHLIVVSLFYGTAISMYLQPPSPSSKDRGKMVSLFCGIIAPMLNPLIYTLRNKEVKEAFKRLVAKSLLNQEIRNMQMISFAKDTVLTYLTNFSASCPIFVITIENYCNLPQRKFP
In short: as §1

OR2B6 (Homo sapiens) = OR2B6 (Homo sapiens) (UniProt P58173)
Sequence of OR2B6 (Homo sapiens) (P58173 whole entry): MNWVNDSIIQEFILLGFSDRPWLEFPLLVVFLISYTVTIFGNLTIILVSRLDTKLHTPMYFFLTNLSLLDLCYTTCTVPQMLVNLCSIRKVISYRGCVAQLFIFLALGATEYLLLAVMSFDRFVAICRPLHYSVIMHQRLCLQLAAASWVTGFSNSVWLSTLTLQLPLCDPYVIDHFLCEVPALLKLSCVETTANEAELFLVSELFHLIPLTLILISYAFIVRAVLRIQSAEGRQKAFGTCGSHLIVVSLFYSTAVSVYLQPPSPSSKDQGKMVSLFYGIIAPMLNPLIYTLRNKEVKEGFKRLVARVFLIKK
In short: as §1

OR2C1 (Homo sapiens) = biological target: T3, OR2C1 (Homo sapiens) (UniProt O95371)
T3 sequence (whole entry): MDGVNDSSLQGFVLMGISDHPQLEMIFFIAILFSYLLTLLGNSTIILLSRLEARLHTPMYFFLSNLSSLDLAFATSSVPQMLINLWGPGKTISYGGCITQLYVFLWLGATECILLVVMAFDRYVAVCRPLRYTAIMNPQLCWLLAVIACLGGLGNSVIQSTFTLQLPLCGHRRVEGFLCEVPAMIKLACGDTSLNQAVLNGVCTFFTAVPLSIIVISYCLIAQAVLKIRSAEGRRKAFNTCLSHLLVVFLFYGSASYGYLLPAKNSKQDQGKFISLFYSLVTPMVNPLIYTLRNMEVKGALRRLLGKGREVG
In short: as §1

OR2C3 (Homo sapiens) = OR2C3 (Homo sapiens) (UniProt Q8N628)
Sequence of OR2C3 (Homo sapiens) (Q8N628 whole entry): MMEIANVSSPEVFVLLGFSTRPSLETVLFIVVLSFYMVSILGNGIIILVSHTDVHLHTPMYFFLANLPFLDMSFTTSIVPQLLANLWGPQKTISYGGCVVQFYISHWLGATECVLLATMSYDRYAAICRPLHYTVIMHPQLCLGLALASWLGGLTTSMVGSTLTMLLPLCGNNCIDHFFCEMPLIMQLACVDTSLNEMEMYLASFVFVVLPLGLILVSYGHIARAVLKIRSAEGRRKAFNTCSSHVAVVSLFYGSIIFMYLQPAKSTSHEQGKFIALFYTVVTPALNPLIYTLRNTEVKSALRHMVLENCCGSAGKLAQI
In short: as §1

OR2D2 (Homo sapiens) = OR2D2 (Homo sapiens) (UniProt Q9H210)
Sequence of OR2D2 (Homo sapiens) (Q9H210 whole entry): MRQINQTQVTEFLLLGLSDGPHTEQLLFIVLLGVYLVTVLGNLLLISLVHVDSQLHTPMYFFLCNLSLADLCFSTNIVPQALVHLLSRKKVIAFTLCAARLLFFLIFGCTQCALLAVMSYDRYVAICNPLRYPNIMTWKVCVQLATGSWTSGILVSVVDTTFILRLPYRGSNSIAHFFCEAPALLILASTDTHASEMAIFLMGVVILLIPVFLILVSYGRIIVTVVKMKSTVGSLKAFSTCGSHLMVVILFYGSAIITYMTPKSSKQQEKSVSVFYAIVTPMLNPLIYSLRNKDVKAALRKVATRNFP
In short: as §1

OR2C3 [12] = test system: OR2C3
In short: as §1
Target sequence in this assay (as listed by the source): as the sequence (Q8N628 whole entry) above, with T20A, P68S, L289V counted along it

OR2C3 [13] = test system: OR2C3; remark: listed apart in the source
In short: as §1
Target sequence in this assay (as listed by the source): as the sequence (Q8N628 whole entry) above, with P68S counted along it

Measured: odorant receptor agonist call

O=CC=Cc1ccccc1
active: OR2B11 (Homo sapiens) | OR2BB [5] | OR2C1 [10] | OR2C1 [11]
inactive: OR2B3 (Homo sapiens) | OR2BB [1] | OR2BB [2] | OR2BB [3] | OR2BB [4] | OR2C1 [6] | OR2C1 [7] | OR2C1 [8] | OR2C1 [9]

O=Cc1ccccc1
inactive: OR2B3 (Homo sapiens)

Cc1c([N+](=O)[O-])c(C)c([N+](=O)[O-])c(C(C)(C)C)c1[N+](=O)[O-]
inactive: OR2B11 (Homo sapiens) | OR2B2 (Homo sapiens) | OR2B6 (Homo sapiens) | OR2C1 (Homo sapiens) | OR2C3 (Homo sapiens) | OR2D2 (Homo sapiens)

CCC1CCC(=O)O1 (stereo not given)
inactive: OR2C1 (Homo sapiens)

C=CCc1ccc(OC)cc1
inactive: OR2B3 (Homo sapiens)

O=c1cc(O)c2ccccc2o1
inactive: OR2C1 (Homo sapiens)

C=CCOC(=O)Cc1ccccc1
inactive: OR2B11 (Homo sapiens) | OR2B2 (Homo sapiens) | OR2B3 (Homo sapiens) | OR2B6 (Homo sapiens) | OR2BB [1] | OR2BB [3] | OR2C1 (Homo sapiens) | OR2C1 [7] | OR2C3 [12] | OR2C3 [13] | OR2D2 (Homo sapiens)

C=CCc1ccccc1
inactive: OR2C1 (Homo sapiens)
